Source: ChEMBL document CHEMBL2034930, “Alkylidene branched lupane derivatives: synthesis and antitumor activity” (Eur J Med Chem, 2012)
Active and inactive are the calls of the source. No cut-off for these calls is given here.

Key:
[1] = Solubility of the compound in water; type: physicochemical; conditions: buffer
DLD-1 = test: Cytotoxicity against human DLD1 cells after 96 hrs by SRB assay; type: functional, cell-based
Procedure, shortened: (§1)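 Cells exposed to test compounds for 96 h, then viable cells measured by sulforhodamine B staining as a percentage of untreated controls. IC50 read from dose-response curves, averaged over at least three independent experiments. Compounds tested free and also encapsulated in soybean-lecithin liposomes extruded through a 100 nm polycarbonate membrane (hydrodynamic diameter 70-120 nm, Z-average 105 nm, encapsulation >96% by HPLC).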

FaDu = test: Cytotoxicity against human FADU cells after 96 hrs by SRB assay; type: functional, cell-based; procedure, shortened: as §1
[2] = Cytotoxicity against human Lipo cells after 96 hrs by SRB assay; type: functional, cell-based; procedure, shortened: as §1
[3] = Cytotoxicity against human 518A2 cells after 96 hrs by SRB assay; type: functional, cell-based; procedure, shortened: as §1
A549 [4] = test: Cytotoxicity against human A549 cells after 96 hrs by SRB assay; type: functional, cell-based; procedure, shortened: as §1
8505C = test: Cytotoxicity against human 8505C cells after 96 hrs by SRB assay; type: functional, cell-based; procedure, shortened: as §1
NIH3T3 = test: Cytotoxicity against mouse NIH/3T3 cells after 96 hrs by SRB assay; type: cell-based; conditions: NIH3T3, 96 h; procedure, shortened: as §1
A2780 = test: Cytotoxicity against human A2780 cells after 96 hrs by SRB assay; type: functional, cell-based; procedure, shortened: as §1
A-431 = test: Cytotoxicity against human A431 cells after 96 hrs by SRB assay; type: functional, cell-based; procedure, shortened: as §1
SW480 [5] = test: Cytotoxicity against human SW480 cells after 96 hrs by SRB assay; type: functional, cell-based; procedure, shortened: as §1
SW-1736 = test: Cytotoxicity against human SW1736 cells after 96 hrs by SRB assay; type: functional, cell-based; procedure, shortened: as §1
HCT-8 = test: Cytotoxicity against human HCT8 cells after 96 hrs by SRB assay; type: functional, cell-based; procedure, shortened: as §1
MCF7 = test: Cytotoxicity against human MCF7 cells after 96 hrs by SRB assay; type: functional, cell-based; procedure, shortened: as §1
[6] = Cytotoxicity against human A253 cells after 96 hrs by SRB assay; type: functional, cell-based; procedure, shortened: as §1
HCT-116 = test: Cytotoxicity against human HCT116 cells after 96 hrs by SRB assay; type: functional, cell-based; procedure, shortened: as §1
HT-29 = test: Cytotoxicity against human HT-29 cells after 96 hrs by SRB assay; type: functional, cell-based; procedure, shortened: as §1
A549 [7] = test: Induction of apoptosis in human A549 cells at 0.8 uM by acridine orange/ethidium bromide staining; type: functional, cell-based
SW480 [8] = test: Induction of apoptosis in human SW480 cells assessed as DNA laddering at 6 uM after 24 hrs; type: functional, cell-based
[9] = Homo sapiens, DLD-1, 96 h, read-out: IC50
[10] = Homo sapiens, FaDu, 96 h, read-out: IC50
[11] = Homo sapiens, Lipo, 96 h, read-out: IC50
[12] = Homo sapiens, 518A2, 96 h, read-out: IC50
[13] = Homo sapiens, A549, 96 h, read-out: IC50
[14] = Homo sapiens, 8505C, 96 h, read-out: IC50
[15] = Homo sapiens, A2780, 96 h, read-out: IC50
[16] = Homo sapiens, A-431, 96 h, read-out: IC50
[17] = Homo sapiens, SW480, 96 h, read-out: IC50
[18] = Homo sapiens, SW-1736, 96 h, read-out: IC50
[19] = Homo sapiens, HCT-8, 96 h, read-out: IC50
[20] = Homo sapiens, MCF7, 96 h, read-out: IC50
[21] = Homo sapiens, A253, 96 h, read-out: IC50
[22] = Homo sapiens, HCT-116, 96 h, read-out: IC50
[23] = Homo sapiens, HT-29, 96 h, read-out: IC50

| SMILES | solubility [1] | IC50 (DLD-1; [9]) [µM] | IC50 (FaDu; [10]) [µM] | IC50 [2, 11] [nM] | IC50 [3, 12] [µM] | IC50 (A549 [4]; [13]) [µM] | IC50 (8505C; [14]) [µM] | IC50 (NIH3T3) [µM] | IC50 (A2780; [15]) [nM] | IC50 (A-431; [16]) [nM] | IC50 (SW480 [5]; [17]) [nM] | IC50 (SW-1736; [18]) [µM] | IC50 (HCT-8; [19]) [µM] | IC50 (MCF7; [20]) [nM] | IC50 [6, 21] [nM] | IC50 (HCT-116; [22]) [µM] | IC50 (HT-29; [23]) [µM] | further results |
| --- | --- | --- | --- | --- | --- | --- | --- | --- | --- | --- | --- | --- | --- | --- | --- | --- | --- | --- |
| C=C(C)[C@@H]1CC[C@]2(C(=O)O)CC[C@]3(C)[C@H](CC[C@@H]4[C@@]5(C)CCC(=O)C(C)(C)[C@@H]5CC[C@]43C)[C@@H]12 [BETUNOLIC ACID] | Insoluble | – | – | – | – | – | – | – | – | – | – | – | – | – | – | – | – | – |
| C=C(C)[C@@H]1CC[C@]2(C(=O)OC)CC[C@]3(C)[C@H](CC[C@@H]4[C@@]5(C)C[C@@H](CC[N+](=O)[O-])C(=O)C(C)(C)[C@@H]5CC[C@]43C)[C@@H]12 | Insoluble | – | – | – | – | – | – | – | – | – | – | – | – | – | – | – | – | – |
| C=C(C)[C@@H]1CC[C@]2(CO)CC[C@]3(C)[C@H](CC[C@@H]4[C@@]5(C)CC[C@H](O)C(C)(C)[C@@H]5CC[C@]43C)[C@@H]12 [BETULIN] | Insoluble | – | – | – | – | – | – | – | – | – | – | – | – | – | – | – | – | – |
| C=C(C)[C@@H]1CC[C@]2(C=O)CC[C@]3(C)[C@H](CC[C@@H]4[C@@]5(C)CCC(=O)C(C)(C)[C@@H]5CC[C@]43C)[C@@H]12 [BETULONAL] | Insoluble | – | – | – | – | – | – | – | – | – | – | – | – | – | – | – | – | – |
| C=C(C)[C@@H]1CC[C@]2(C(=O)OC)CC[C@]3(C)[C@H](CC[C@@H]4[C@@]5(C)C/C(=C\C)C(=O)C(C)(C)[C@@H]5CC[C@]43C)[C@@H]12 | Insoluble | > 30 | 22.4 | 27800 | > 30 | > 30 | 26.4 | 29.1 | 16100 | 26400 | 16000 | 21.9 | 17.2 | 27200 | 21600 | 24 | > 30 | – |
| C=C1C[C@]2(C)[C@H]3CC[C@@H]4[C@H]5[C@H](C(=C)C)CC[C@]5(C=O)CC[C@@]4(C)[C@]3(C)CC[C@H]2C(C)(C)C1=O | Insoluble | 3.7 | 5.1 | 2700 | 3.8 | 1.8 | 1.3 | 4.7 | 1300 | 3000 | 2700 | 2.1 | 7.1 | 2100 | 1000 | 3.2 | 7.1 | – |
| C=C1C[C@]2(C)[C@H]3CC[C@@H]4[C@H]5[C@H](C(=C)C)CC[C@]5(C(=O)N5CCSCC5)CC[C@@]4(C)[C@]3(C)CC[C@H]2C(C)(C)C1=O | Insoluble | 1.5 | 1.6 | 1500 | 1.5 | 1.5 | 1.5 | 1.9 | 1000 | 1400 | 1500 | 1.5 | 1.5 | 1400 | 1400 | 1.3 | 1.6 | – |
| C=C(C)[C@@H]1CC[C@]2(C(=O)OC)CC[C@]3(C)[C@H](CC[C@@H]4[C@@]5(C)C[C@@H](CSCCO)C(=O)C(C)(C)[C@@H]5CC[C@]43C)[C@@H]12 | Insoluble | 2.5 | 2.5 | 1800 | 1.5 | 2.1 | 2.3 | 2.1 | 1600 | 1700 | 1500 | 2.1 | 2.5 | 1500 | 1500 | 1.9 | 1.4 | Activity (A549 [7]): Active; Activity (SW480 [8]): Active |
| C=C(C)[C@@H]1CC[C@]2(C(=O)OC)CC[C@]3(C)[C@H](CC[C@@H]4[C@@]5(C)CCC(=O)C(C)(C)[C@@H]5CC[C@]43C)[C@@H]12 [METHYL BETULONATE] | Insoluble | – | – | – | – | – | – | – | – | – | – | – | – | – | – | – | – | – |
| C=C(C)[C@@H]1CC[C@]2(C(=O)OC)CC[C@]3(C)[C@H](CC[C@@H]4[C@@]5(C)C[C@@H](CS(=O)(=O)CCO)C(=O)C(C)(C)[C@@H]5CC[C@]43C)[C@@H]12 | Insoluble | 4.4 | 3.8 | 2700 | 2.6 | 3.3 | 3.4 | 3.2 | 2600 | 2800 | 2600 | 3.3 | 4 | 2600 | 2500 | 2.8 | 2.5 | – |
| C=C1C[C@]2(C)[C@H]3CC[C@@H]4[C@H]5[C@H](C(=C)C)CC[C@]5(C(=O)OC)CC[C@@]4(C)[C@]3(C)CC[C@H]2C(C)(C)C1=O | Insoluble | 6.4 | 7.7 | 4600 | 4.2 | 5.1 | 5 | 4.9 | 5100 | 4900 | 4500 | 4.9 | 9 | 4400 | 4000 | 4.5 | 5.9 | Activity (A549 [7]): Active; Activity (SW480 [8]): Active |
| C=C(C)[C@@H]1CC[C@]2(C(=O)OC)CC[C@]3(C)[C@H](CC[C@@H]4[C@@]5(C)C[C@@]6(CCN=N6)C(=O)C(C)(C)[C@@H]5CC[C@]43C)[C@@H]12 | Insoluble | – | – | – | – | – | – | – | – | – | – | – | – | – | – | – | – | IC50 (DLD-1; dld-1): > 30 µM; IC50 (FaDu; fadu): > 30 µM; IC50 ([2]; lipo): > 30 µmol; IC50 ([3]; 518a2): > 30 µM; IC50 (A549 [4]; a549): > 30 µM; IC50 (8505C; 8505c): > 30 µM; IC50 (A2780; a2780): > 30000 nM; IC50 (A-431; a-431): > 30000 nM; IC50 (SW480 [5]; sw480): > 30 µmol; IC50 (SW-1736; sw-1736): > 30 µmol; IC50 (HCT-8; hct-8): > 30 µmol; IC50 (MCF7; mcf7): > 30 µmol; IC50 ([6]; a253): > 30000 nM; IC50 (HCT-116; hct-116): > 30 µmol; IC50 (HT-29; ht-29): > 30 µmol |
| C=C/C=C1/C[C@]2(C)[C@H]3CC[C@@H]4[C@H]5[C@H](C(=C)C)CC[C@]5(C(=O)OC)CC[C@@]4(C)[C@]3(C)CC[C@H]2C(C)(C)C1=O | Insoluble | 14.2 | 17 | 11600 | 11.5 | 13 | 11.3 | 13.1 | 11200 | 13000 | 10500 | 15 | 14 | 11200 | 10400 | 14.6 | 10.9 | – |
